Measurements as given in PMC7669743 (Inorganic chemistry, 2020).
Read-outs that look alike come from different tables or passages of the source. Marks after values point to notes of the source that are not given here.

What was measured:
[1] = cited from earlier work
[2] = test system: SK-MEL-28 malignant melanoma cells; assay: Dark cytotoxicity and photocytotoxicity in normoxia; assay type: cell-based, human
SK-MEL-28 cells = assay: Dark cytotoxicity and photocytotoxicity in hypoxia; assay type: cell-based, human; details: for EC50: read-out: dark EC50 in hypoxia, hypoxia 1% O2, dark
Outline: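 SK-MEL-28 melanoma cells, 10,000 per well, pre-incubated 2–3 h at 1% O2 (5% CO2, 37 °C). Dosed 1 nM–300 μM, held 21–26 h at 1% O2, then film-sealed and given dark or light treatment. Cells returned to normoxia for 2 days, then resazurin (~60 μM final) for 4 h. EC50 came from zero-bottom log-logistic fits, PI as dark/light EC50.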

Lipophilicity = assay type: physicochemical; details: pH 7.4, phosphate buffer / 1-octanol, chloride salts
Outline: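 Modified shake-flask method. 10 mM saline-free phosphate buffer (pH 7.4) and 1-octanol were mutually pre-saturated at 1:4 by shaking at 230 rpm for 24 h (~20 °C). Chloride salts at 50 μM in saturated octanol plus saturated buffer (1:1) were shaken 200 times and centrifuged (~10,000 × g, 2 min). Each phase was read by absorbance at its longest-wavelength maximum (400–600 nm) against a standard curve. Log D is the log of the octanol/buffer concentration ratio.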

[3] = Solubility in high ionic strength aqueous media; assay type: physicochemical; details: for solubility in aqueous media relative to the dmb analogs: high ionic strength aqueous media, in words; for solubility in high ionic strength aqueous media: fully soluble
[4] = Singlet oxygen sensitization quantum yield; assay type: physicochemical; details: acetonitrile
Outline: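 PF6- salts were used at 5–20 μM in acetonitrile distilled over calcium hydride, air-saturated. The 1O2 phosphorescence band (~1276 nm) was integrated using NIR PMT detection. Quantum yield was calculated by relative actinometry against [Ru(bpy)3]2+ (Φ = 0.56, aerated MeCN), using emission integrals and absorbance at the excitation wavelength. The refractive-index ratio was 1 because both solutions were in acetonitrile.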

female C57BL/6J mice = assay: Maximum tolerated dose; details: intraperitoneal, doses 25–200 mg kg^−1, 2-week observation
[5] = cited from earlier work; remark: listed apart in the source
[6] = test system: amelanotic SK-MEL-28 human cells; assay: Fluence dependence of photocytotoxicity in normoxia; assay type: cell-based
[7] = read-out: dark EC50, dark (sham) treatment, SK-MEL-28
[8] = read-out: light EC50, visible light, visible 400–700 nm, 100 J cm^−2, ~20 mW cm^−2

[Os(phen)2(IP-4T)]Cl2
PIvis in hypoxia ([1]; hypoxia, visible light): 90

[Os(bpy)2(IP-2T)]Cl2 [1–2T]
EC50 [2, 7]: 42.2 µM
EC50 (SK-MEL-28 cells): 76.9 µM

[Os(dmb)3](Cl)2 [[Os(dmb)3]^2+, reference compound]
EC50 [2, 7]: > 100 µM

Cc1cccc(-c2cccc(C)n2)n1.Cc1cccc(-c2cccc(C)n2)n1.[Cl-].[Cl-].[Ru+2].c1ccc2c(-c3nc4c5cccnc5c5ncccc5c4[nH]3)cccc2c1 [[Ru(6,6′-dmb)2(1-NIP)]Cl2]
PI (PIvis) in hypoxia ([1]; 1% O2, visible light): 15

[Os(bpy)2(IP-3T)]Cl2 [1–3T]
EC50 [2, 7]: 45.8 µM
EC50 (SK-MEL-28 cells): 71.9 µM
log Do/w (Lipophilicity): amphiphilic
solubility in aqueous media relative to the dmb analogs [3]: less soluble

[Os(dmb)2(IP-3T)]Cl2 [2–3T]
solubility in high ionic strength aqueous media [3]: ≥ 1200 µM

[Os(dmb)2(IP-4T)]Cl2 [2–4T]
EC50 [2, 8]: 0.071 µM
PIgreen in hypoxia (SK-MEL-28 cells; hypoxia 1% O2, green light): 15
solubility in high ionic strength aqueous media [3]: ≥ 1200 µM
singlet oxygen quantum yield ΦΔ [4]: 56%
maximum tolerated dose (MTD) (female C57BL/6J mice): ≥ 200 mg/kg

[Os+2].c1ccc(-c2ccccn2)nc1.c1ccc(-c2ccccn2)nc1.c1ccc(-c2ccccn2)nc1 [[Os(bpy)3]^2+, [Os(bpy)3]Cl2, reference compound]
EC50 [2, 7]: > 100 µM
singlet oxygen quantum yield ΦΔ ([5]; acetonitrile, room temperature, excitation 479 nm, literature value ref 83): 0.22 (479)^a

[Os(bpy)2(IP-4T)]Cl2 [1–4T]
phototherapeutic index PIgreen ([2]; green 523 nm, ratio of dark to light EC50): 6700
EC50 [2, 7]: 71.9 µM
EC50 ([2]; read-out: light EC50, green light, green 523 nm, 100 J cm^−2): ~0.01 µM
EC50 ([2]; read-out: light EC50, red light, red 633 nm, 100 J cm^−2): ~0.01 µM
EC50 [2, 8]: 0.00131 µM
phototherapeutic index PIvis ([2]; visible light, ratio of dark to light EC50): 55,000
phototherapeutic index (PI) in hypoxia (SK-MEL-28 cells; hypoxia 1% O2, across the three light conditions): ~70
EC50 (SK-MEL-28 cells): 55.3 µM
fold improvement over 2–4T ([6]; PDT dose product EC50, normoxia): ≥ 5 fold
photocytotoxic activity at the lowest tested fluence ([6]; normoxia, 10 J cm^−2, both wavelengths (523 and 633 nm)): Submicromolar
solubility in aqueous media relative to the dmb analogs [3]: less soluble
singlet oxygen quantum yield ΦΔ [4]: 70%
maximum tolerated dose (MTD) (female C57BL/6J mice): ≥ 200 mg/kg

[Ru+2].c1ccc(-c2ccccn2)nc1.c1ccc(-c2ccccn2)nc1.c1ccc(-c2ccccn2)nc1 [[Ru(bpy)3]^2+]
singlet oxygen quantum yield ΦΔ of the standard ([5]; aerated MeCN): 0.56
